Results as given in ChEMBL document CHEMBL1255304, “In vitro phenotypic susceptibility of human immunodeficiency virus type 2 clinical isolates to protease inhibitors” (Antimicrob Agents Chemother, 2008).

Experiments:
[1] = Antiviral activity against Human immunodeficiency virus type 1 (BRU ISOLATE) after […]; assay type: functional; conditions: Human immunodeficiency virus 1
[2] = tested on: Human immunodeficiency virus 2; assay: Antiviral activity against HIV 2 subtype A clinical isolate expressing 10I-17D-40D-43I-45K/R-46V-54M-64I/V-69K/R-71V/I-90M protease gene sequence from HIV2 infected patient plasma and PBMC obtained at T1 during compound treatment measured after 13 months; assay type: functional, organism-based; conditions: Human immunodeficiency virus 2, subtype A
How it was run: (§1)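 Virus isolated by PBMC coculture from patient samples taken before (T0) or during (T1, T2) protease inhibitor exposure, with protease genes sequenced from plasma and PBMC isolates. Susceptibility was tested in the ANRS PBMC assay, and the 50% inhibitory concentration (IC50) was reported.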

[3] = tested on: Human immunodeficiency virus 2; assay: Antiviral activity against HIV 2 subtype A clinical isolate expressing 14H-40D-70K-72R/K-91T/S protease gene sequence from HIV2 infected patient plasma and PBMC obtained before compound treatment measured after 13 months; assay type: functional, organism-based; conditions: Human immunodeficiency virus 2, subtype A; how it was run: as §1
[4] = tested on: Human immunodeficiency virus 2; assay: Antiviral activity against HIV 2 subtype B clinical isolate expressing 12Q-14R-17G/D-19P-61N-62I-92A protease gene sequence from HIV2 infected patient plasma and PBMC obtained before compound treatment measured after 13 months; assay type: functional, organism-based; conditions: Human immunodeficiency virus 2, subtype B\r\n; how it was run: as §1
[5] = tested on: Human immunodeficiency virus 2; assay: Antiviral activity against HIV 2 subtype A clinical isolate expressing 14H-60K/N-65E protease gene sequence from HIV2 infected patient plasma and PBMC obtained before compound treatment measured after 13 months; assay type: functional, organism-based; conditions: Human immunodeficiency virus 2, subtype A; how it was run: as §1
[6] = tested on: Human immunodeficiency virus 2; assay: Antiviral activity against HIV 2 subtype B clinical isolate expressing 14Y-19P-33I-61N-71I-75M-84V-90M protease gene sequence from HIV2 infected patient plasma and PBMC obtained at T1 during compound treatment measured after 13 months; assay type: functional, organism-based; conditions: Human immunodeficiency virus 2, subtype B\r\n; how it was run: as §1
[7] = tested on: Human immunodeficiency virus 2; assay: Antiviral activity against HIV 2 subtype B clinical isolate expressing 14Y-61N-99L protease gene sequence from HIV2 infected patient plasma and PBMC obtained before compound treatment measured after 13 months; assay type: functional, organism-based; conditions: Human immunodeficiency virus 2, subtype B\r\n; how it was run: as §1
[8] = tested on: Human immunodeficiency virus 2; assay: Antiviral activity against HIV 2 subtype H expressing 10I-40P-41Y-60H-63N-70T-73G-89L-92E protease gene sequence from HIV2 infected patient plasma and PBMC obtained before compound treatment measured after 13 months; assay type: functional, organism-based; conditions: Human immunodeficiency virus 2, subtype H; how it was run: as §1
[9] = tested on: Human immunodeficiency virus 2; assay: Antiviral activity against Human immunodeficiency virus type 2 (ISOLATE ROD) after 13 months; assay type: functional, organism-based; conditions: Human immunodeficiency virus 2, ISOLATE ROD
How it was run: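 Reference strain ROD was tested in the ANRS PBMC assay alongside the clinical isolates, and the 50% inhibitory concentration (IC50) was reported.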

[10] = tested on: Human immunodeficiency virus 2; assay: Antiviral activity against HIV 2 subtype B clinical isolate expressing 12T-14Y-19P-40N-41D-61N-62I-96S-99L protease gene sequence from HIV2 infected patient plasma and PBMC obtained before compound treatment measured after 13 months; assay type: functional, organism-based; conditions: Human immunodeficiency virus 2, subtype B\r\n; how it was run: as §1
[11] = tested on: Human immunodeficiency virus 2; assay: Antiviral activity against HIV 2 subtype B clinical isolate expressing 14Y-19P-61N-64V-71I-90M-95I protease gene sequence from HIV2 infected patient plasma and PBMC obtained at T2 during compound treatment measured after 3 months; assay type: functional, organism-based; conditions: Human immunodeficiency virus 2, subtype B\r\n; how it was run: as §1
[12] = tested on: Human immunodeficiency virus 2; assay: Antiviral activity against HIV 2 subtype A clinical isolate expressing 10I-40D-43I-70K-82F-84V-85L-89V-90M-91T/L-98N/K protease gene sequence from HIV2 infected patient plasma and PBMC obtained at T1 during compound treatment measured after 13 months; assay type: functional, organism-based; conditions: Human immunodeficiency virus 2, subtype A; how it was run: as §1
[13] = tested on: Human immunodeficiency virus 2; assay: Antiviral activity against HIV 2 subtype A clinical isolate expressing 54M-65E-71I-74N-90M protease gene sequence from HIV2 infected patient plasma and PBMC obtained at T1 during compound treatment measured after 13 months; assay type: functional, organism-based; conditions: Human immunodeficiency virus 2, subtype A; how it was run: as §1
[14] = tested on: Human immunodeficiency virus 2; assay: Antiviral activity against HIV 2 subtype A clinical isolate expressing 10V/I-40D-43I-56V-70K-82F-84V-89V-90M protease gene sequence from HIV2 infected patient plasma and PBMC obtained at T2 during compound treatment measured after 3 months; assay type: functional, organism-based; conditions: Human immunodeficiency virus 2, subtype A; how it was run: as §1
[15] = tested on: Human immunodeficiency virus 2; assay: Antiviral activity against HIV 2 subtype A clinical isolate expressing 5L/F-14Y/H-17G/D-43T-54I/M-62V/A-70R/K-71I protease gene sequence from HIV2 infected patient plasma and PBMC obtained at T1 during compound treatment measured after 13 months; assay type: functional, organism-based; conditions: Human immunodeficiency virus 2, subtype A; how it was run: as §1
[16] = tested on: Human immunodeficiency virus 2; assay: Antiviral activity against HIV 2 subtype A clinical isolate expressing 10I-17D-40D-43I-46V-66V/A-70R/K protease gene sequence from HIV2 infected patient plasma and PBMC obtained before compound treatment measured after 13 months; assay type: functional, organism-based; conditions: Human immunodeficiency virus 2, subtype A; how it was run: as §1
[17] = tested on: Human immunodeficiency virus 2; assay: Antiviral activity against HIV 2 subtype H expressing 10I-34E-40P-41Y-60H-63N-70T-73G-82F-89L-92E protease gene sequence from HIV2 infected patient plasma and PBMC obtained at T1 during compound treatment measured after 13 months; assay type: functional, organism-based; conditions: Human immunodeficiency virus 2, subtype H; how it was run: as §1
[18] = tested on: Human immunodeficiency virus 2; assay: Antiviral activity against HIV 2 subtype A clinical isolate expressing 14H-17D-43T-68N/D protease gene sequence from HIV2 infected patient plasma and PBMC obtained before compound treatment measured after 13 months; assay type: functional, organism-based; conditions: Human immunodeficiency virus 2, subtype A; how it was run: as §1

Row | Structure (SMILES) | IC50 [1] [nM] | IC90 [1] [nM] | IC50 [2] [nM] | IC90 [2] [nM] | IC50 [3] [nM] | IC90 [3] [nM] | IC50 [4] [nM] | IC90 [4] [nM] | IC50 [5] [nM] | IC90 [5] [nM] | IC50 [6] [nM] | IC90 [6] [nM] | IC50 [7] [nM] | IC90 [7] [nM] | IC50 [8] [nM] | IC90 [8] [nM] | IC50 [9] [nM] | IC90 [9] [nM] | IC50 [10] [nM] | IC90 [10] [nM] | further results
1 | COC(=O)N[C@H](C(=O)N[C@@H](Cc1ccccc1)[C@@H](O)CN(Cc1ccc(-c2ccccn2)cc1)NC(=O)[C@@H](NC(=O)OC)C(C)(C)C)C(C)(C)C [ATAZANAVIR] | 7 | 30 | 200 | 1800 | 40 | 200 | 30 | 300 | 40 | 300 | 2200 | 17000 | 60 | 300 | 100 | 500 | 30 | 100 | 200 | 400 | IC50 [11]: 200 nM; IC90 [11]: 1400 nM; IC50 [12]: 40 nM; IC90 [12]: 1300 nM; IC50 [13]: 400 nM; IC90 [13]: 1800 nM; IC50 [14]: 400 nM; IC90 [14]: 3000 nM; IC50 [15]: 300 nM; IC90 [15]: 2100 nM; IC50 [16]: 100 nM; IC90 [16]: 300 nM; IC50 [17]: 1900 nM; IC90 [17]: 15000 nM; IC50 [18]: 70 nM; IC90 [18]: 200 nM
2 | CC(C)CN(C[C@@H](O)[C@H](Cc1ccccc1)NC(=O)O[C@H]1CO[C@H]2OCC[C@H]21)S(=O)(=O)c1ccc(N)cc1 [DARUNAVIR] | 4 | 9 | 800 | 3000 | 4 | 20 | 10 | 50 | 10 | 30 | 500 | 3900 | 2 | 10 | 4 | 40 | 5 | 20 | 4 | 20 | IC50 [11]: 700 nM; IC90 [11]: 5100 nM; IC50 [12]: 500 nM; IC90 [12]: 2400 nM; IC50 [13]: 200 nM; IC90 [13]: 1400 nM; IC50 [14]: 1000 nM; IC90 [14]: 8100 nM; IC50 [15]: 600 nM; IC90 [15]: 7300 nM; IC50 [16]: 4 nM; IC90 [16]: 30 nM; IC50 [17]: 900 nM; IC90 [17]: 4700 nM; IC50 [18]: 9 nM; IC90 [18]: 30 nM
3 | CC(C)(C)NC(=O)[C@@H]1CN(Cc2cccnc2)CCN1C[C@@H](O)C[C@@H](Cc1ccccc1)C(=O)N[C@H]1c2ccccc2C[C@H]1O [INDINAVIR] | 5 | 40 | 200 | 3100 | 20 | 400 | 400 | 2600 | 30 | 400 | 3800 | 30000 | 100 | 600 | 20 | 500 | 30 | 300 | 4 | 20 | IC50 [11]: 12000 nM; IC90 [11]: 95000 nM; IC50 [12]: 6400 nM; IC90 [12]: 51000 nM; IC50 [13]: 10000 nM; IC90 [13]: 82000 nM; IC50 [14]: 11000 nM; IC90 [14]: 90000 nM; IC50 [15]: 18000 nM; IC50 [16]: 4 nM; IC90 [16]: 100 nM; IC50 [17]: 12000 nM; IC90 [17]: 99000 nM; IC50 [18]: < 10 nM; IC90 [18]: < 10 nM
4 | Cc1cccc(C)c1OCC(=O)N[C@@H](Cc1ccccc1)[C@@H](O)C[C@H](Cc1ccccc1)NC(=O)[C@H](C(C)C)N1CCCNC1=O [LOPINAVIR] | 30 | 100 | 1700 | 8500 | 20 | 80 | 20 | 200 | 40 | 200 | 200 | 1500 | 40 | 70 | 60 | 500 | 20 | 70 | 30 | 100 | IC50 [11]: 100 nM; IC90 [11]: 900 nM; IC50 [12]: 100 nM; IC90 [12]: 800 nM; IC50 [13]: 400 nM; IC90 [13]: 3300 nM; IC50 [14]: 100 nM; IC90 [14]: 1100 nM; IC50 [15]: 40 nM; IC90 [15]: 400 nM; IC50 [16]: 20 nM; IC90 [16]: 200 nM; IC50 [17]: 3200 nM; IC90 [17]: 8700 nM; IC50 [18]: 30 nM; IC90 [18]: 80 nM
